Source: article PMC5973995 (Clinical Pharmacokinetics, 2017)
Where two headings read alike, the source gives them in different places.

Experiments:
[1] = cited from earlier work
Distribution coefficient = type: physicochemical; settings: data on file
CYP3A4/5 = assay: In-vitro CYP inhibition in pooled human liver microsomes; type: in vitro ADME; settings: data on file
5-HT1D receptor = settings: in vitro; cited from earlier work
CYP2C19 = CYP2C19 (Homo sapiens, UniProt P33261); assay: In-vitro CYP inhibition in pooled human liver microsomes; type: in vitro ADME
Sequence of CYP2C19 (P33261 whole entry): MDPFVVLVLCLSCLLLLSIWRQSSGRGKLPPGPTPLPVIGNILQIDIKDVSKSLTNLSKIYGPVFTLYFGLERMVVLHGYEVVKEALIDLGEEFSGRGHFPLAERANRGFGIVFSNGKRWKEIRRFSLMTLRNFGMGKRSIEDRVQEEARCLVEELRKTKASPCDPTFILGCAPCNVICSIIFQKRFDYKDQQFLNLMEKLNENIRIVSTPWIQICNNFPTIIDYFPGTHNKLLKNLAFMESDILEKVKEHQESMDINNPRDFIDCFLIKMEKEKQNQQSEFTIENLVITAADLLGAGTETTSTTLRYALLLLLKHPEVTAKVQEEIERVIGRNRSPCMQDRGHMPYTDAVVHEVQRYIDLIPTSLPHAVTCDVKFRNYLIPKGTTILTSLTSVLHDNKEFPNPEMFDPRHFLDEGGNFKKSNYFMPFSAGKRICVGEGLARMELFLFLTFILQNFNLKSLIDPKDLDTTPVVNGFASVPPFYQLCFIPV

[2] = cited from earlier work; remark: listed apart in the source
CYP2A6 = biological target: T1, CYP2A6 (Homo sapiens, UniProt P11509); assay: In-vitro CYP inhibition in pooled human liver microsomes; type: in vitro ADME; settings: data on file
T1 sequence (P11509 1-494): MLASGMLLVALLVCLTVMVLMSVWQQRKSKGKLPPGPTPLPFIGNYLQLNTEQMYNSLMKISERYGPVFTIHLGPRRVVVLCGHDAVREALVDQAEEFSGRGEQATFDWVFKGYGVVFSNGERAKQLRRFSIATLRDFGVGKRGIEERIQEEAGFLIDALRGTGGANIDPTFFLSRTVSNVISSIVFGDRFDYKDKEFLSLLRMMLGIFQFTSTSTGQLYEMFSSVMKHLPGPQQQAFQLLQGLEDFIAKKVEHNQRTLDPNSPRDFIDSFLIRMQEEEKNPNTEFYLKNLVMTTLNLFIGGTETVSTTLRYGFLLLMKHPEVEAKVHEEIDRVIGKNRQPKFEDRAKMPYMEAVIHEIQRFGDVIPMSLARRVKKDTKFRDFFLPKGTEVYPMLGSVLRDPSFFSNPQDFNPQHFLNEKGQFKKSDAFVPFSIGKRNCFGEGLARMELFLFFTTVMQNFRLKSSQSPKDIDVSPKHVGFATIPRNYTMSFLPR

[3] = once-daily dosing; cited from earlier work
[4] = cited from earlier work; remark: listed apart in the source
5-HT transporter (SERT) = settings: in vitro; cited from earlier work
[5] = type: in vivo, human; settings: for AUC(0-inf) / AUC(0-t) / Cmax / Tmax / Vd/F / half-life: both, human, plasma, po; for CL/F: healthy subjects, mean (% CV)
In short: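 Healthy subjects given a single oral dose; plasma parameters derived by non-compartmental analysis of pooled phase I data. Reported as mean and % coefficient of variation, except Tmax as median (minimum–maximum). AUC taken both to infinity and to the last quantifiable concentration. CL/F is total clearance, and Vz/F is the terminal-phase apparent volume after extravascular dosing.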

[6] = cited from earlier work; remark: listed apart in the source
plasma protein = settings: healthy volunteers and hepatic or renal impairment; cited from earlier work
[7] = cited from earlier work; remark: listed apart in the source
[8] = cited from earlier work; remark: listed apart in the source
SERT = settings: Japanese and white male individuals, cited from earlier work
[9] = once-daily 10 mg; 21 young individuals; cited from earlier work
[10] = Effect of sex, age and race/ethnicity on pharmacokinetics; type: in vivo, human
[11] = 10 mg daily for 14 days (Fig. 2)
[12] = single dose 10 mg, 65–85 vs 18–45 years
[13] = single dose, 24 male vs 24 female
[14] = within 360 h, single 50-mg 14C dose
[15] = multiple doses of 2.5, 5, and 20 mg, male, data on file

For `Br.Cc1ccc(Sc2ccccc2N2CCNCC2)c(C)c1` [vortioxetine, 1-[2-(2,4-dimethyl-phenylsulfanyl)-phenyl]-piperazine, hydrobromide], the “tolerability regardless of degree of renal or hepatic impairment” value [1] is listed as “well tolerated”, the tolerability of combination ([1]; rifampin 600 mg daily with vortioxetine 20 mg) is listed as “well tolerated” and the “distribution coefficient (octanol/water)” value (Distribution coefficient; pH 3, 25 °C) is listed as 2.2. The “distribution coefficient (octanol/water)” value (Distribution coefficient; pH 11, 25 °C) was 4.7, the “inhibitory in-vitro effect on CYP3A4/5” value (CYP3A4/5) was “no inhibitory in-vitro effect” and the “action at 5-HT1D receptor” value (5-HT1D receptor) was “antagonist”. For the same molecule, the “ratio of maximum plasma concentration of inhibitor (I) and Ki” value (CYP2C19; CYP2C19, much smaller than) was “smaller than 0.1”, the “inhibitory effect on CYP2C19” value (CYP2C19; pooled human liver microsomes, CYP isozyme-specific probe substrates, data on file) was “inhibitory effect” and the “arachidonic acid-, adenosine diphosphate-, or collagen-induced platelet aggregation” value ([2]; vortioxetine 10 mg added to aspirin 150 mg) was “did not change”. The “International Normalized Ratio or prothrombin times between groups” value ([2]; vortioxetine 10 mg with stable warfarin doses (1–10 mg), day 14) was “no difference”, the “inhibitory in-vitro effect on CYP2A6” value (CYP2A6) was “no inhibitory in-vitro effect” and the “time to steady-state plasma concentrations” value [3] was no more than 2 weeks. For the same molecule, the “AUC(0–24) higher in black than white volunteers” value [4, 11] was 25%, the “C max higher in black than white volunteers” value [4, 11] was 33% and the “AUC(0–t) higher in elderly than young subjects” value [4, 12] was 4%. For the same molecule, the “C max lower in elderly than young subjects” value [4, 12] was 11%, the “AUC(0–t) higher in female than male subjects” value [4, 13] was 18% and the “C max higher in female than male subjects” value [4, 13] was 16%. For the same molecule, the “action at 5-HT transporter (SERT)” value (5-HT transporter (SERT)) was “inhibitor”, the “time to reach maximum observed plasma concentration” value ([5]; after single or multiple dosing (Tables 1, 2)) was 7 to 11 h and the AUC(0-inf) ([5]; 5 mg) was 188 ng·h/mL. The AUC(0-t) ([5]; 5 mg) was 157 ng·h/mL, the Cmax ([5]; 5 mg) was 1.87 ng/mL and the Tmax ([5]; 5 mg) was 11 h. For the same molecule, the Vd/F ([5]; 5 mg) was 2740 L, the half-life ([5]; 5 mg) was 69.4 h and the AUC(0-inf) ([5]; 10 mg) was 273 ng·h/mL. It also gave an AUC(0-t) ([5]; 10 mg) of 255 ng·h/mL, a Cmax ([5]; 10 mg) of 4.6 ng/mL and a Tmax ([5]; 10 mg) of 8 h. For the same molecule, the Vd/F ([5]; 10 mg) was 2770 L, the half-life ([5]; 10 mg) was 60.6 h and the AUC(0-inf) ([5]; 20 mg) was 646 ng·h/mL. The AUC(0-t) ([5]; 20 mg) was 561 ng·h/mL, the Cmax ([5]; 20 mg) was 8.11 ng/mL and the Tmax ([5]; 20 mg) was 10 h. The Vd/F ([5]; 20 mg) was 3290 L, the half-life ([5]; 20 mg) was 64.3 h and the “estimated total clearance (CL/F)” value ([5]; oral, single or multiple doses (Tables 1, 2)) was 30 to 41 L/h. For the same molecule, the CL/F ([5]; single oral dose 5 mg) was 29.62 (35) L/h, the CL/F ([5]; single oral dose 10 mg) was 40.52 (40) L/h and the CL/F ([5]; single oral dose 20 mg) was 41.47 (60) L/h. The “plasma protein binding, renally compromised vs healthy controls” value [6] was “no difference”, the “C max lower than healthy controls” value ([6]; end-stage renal disease, single dose 10 mg (Fig. 2)) was 27% and the “predicted exposure, difference from healthy control group” value ([6]; linear regression on creatinine clearance) was no more than 30%. For the same molecule, the “AUC(0–t) higher than healthy controls” value ([6]; mild renal impairment, single dose 10 mg) was 9%, the “C max difference from healthy controls” value ([6]; mild, moderate, or severe renal impairment, single dose 10 mg) was no more than 11% and the “AUC(0–t) higher than healthy controls” value ([6]; moderate renal impairment, single dose 10 mg) was 16%. The “AUC(0–t) higher than healthy controls” value ([6]; severe renal impairment, single dose 10 mg) was 11%, the “bound to plasma protein” value (plasma protein) was “Approximately 99%” and the unbound drug (plasma protein) was 1%. For the same molecule, the “parent drug detected in the feces” value ([7]; single 50-mg 14C dose, feces only) was 1.5%, the “drug concentration in plasma relative to whole blood” value ([7]; single oral dose 50 mg 14C-labeled) was “double” and the “drug-related material recovered in feces” value [7, 14] was 26%. For the same molecule, the “drug-related material recovered in urine” value [7, 14] was 59%, the “drug-related material recovered in urine and feces” value [7, 14] was “approximately 85%” and the “effect on neuropsychologic tests of cognitive domains with diazepam” value ([8]; co-administration with diazepam) was “did not have a statistically significant effect”. For the same molecule, the “effect on mental and motor impairment effects of alcohol” value ([8]; computerized neuropsychologic tests) was “did not increase”, the SERT occupancy (SERT; 5-mg dose) was “approximately 50%” and the SERT occupancy (SERT; 10-mg dose) was roughly 65%. For the same molecule, the SERT occupancy (SERT; 20-mg dose) was “above 80%”, the “impairment of driving, cognitive function, or psychomotor skills” value [9] was “not to impair” and the “AUC(0–24) higher in elderly than young subjects” value ([10]; multiple 10-mg doses (Fig. 2)) was 27%. The “C max higher in elderly than young subjects” value ([10]; multiple 10-mg doses (Fig. 2)) was 23%, the “AUC(0–24) higher in female than male subjects” value ([10]; multiple doses (Fig. 2)) was 27% and the “C max higher in female than male subjects” value ([10]; multiple doses (Fig. 2)) was 24%. For the same molecule, the “AUC(0–24) higher in Japanese than white participants” value [10, 15] was 8% and the “C max higher in Japanese than white participants” value [10, 15] was 9%.
